Data taken from ChEMBL document CHEMBL1141198, “Design and synthesis of tri-ring P3 benzamide-containing aminonitriles as potent, selective, orally effective inhibitors of cathepsin K” (J Med Chem, 2005).

Legend:
Cathepsin B = Cathepsin B (Homo sapiens, UniProt P07858); assay: Inhibitory constant against human cathepsin B using Boc-Leu-Lys-Arg-AMC substrate
Procathepsin L = Procathepsin L (Homo sapiens, UniProt P07711); assay: Inhibitory constant against human cathepsin L using Z-Phe-Arg-AMC substrate
Procathepsin L, sequence (P07711 whole entry): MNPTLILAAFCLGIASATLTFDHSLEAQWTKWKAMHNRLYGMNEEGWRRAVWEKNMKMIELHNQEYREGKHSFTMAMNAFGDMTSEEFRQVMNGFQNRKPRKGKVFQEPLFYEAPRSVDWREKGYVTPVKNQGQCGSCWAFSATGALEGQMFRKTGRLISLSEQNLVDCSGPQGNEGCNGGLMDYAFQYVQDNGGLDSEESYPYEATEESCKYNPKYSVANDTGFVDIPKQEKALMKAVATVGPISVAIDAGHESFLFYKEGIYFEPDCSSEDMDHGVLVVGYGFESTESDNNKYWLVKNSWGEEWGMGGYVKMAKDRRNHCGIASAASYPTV
Outline: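 Recombinant human cathepsin L at 500 pM in 50 mM MES pH 5.5, 2.5 mM DTT, 2.5 mM EDTA, 10% DMSO. Enzyme preincubated with inhibitor (8 concentrations) 30 min at 21–24 °C. Reaction started with 10 μM Z-Phe-Arg-AMC; AMC fluorescence (ex 355/em 460 nm) over first ~5 min. Ki(app) fitted with Morrison tight-binding model.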

Cathepsin S = Cathepsin S (Homo sapiens, UniProt P25774); assay: Inhibitory constant against human cathepsin S using Z-Val-Val-Arg-AMC substrate
Cathepsin S, sequence (P25774 whole entry): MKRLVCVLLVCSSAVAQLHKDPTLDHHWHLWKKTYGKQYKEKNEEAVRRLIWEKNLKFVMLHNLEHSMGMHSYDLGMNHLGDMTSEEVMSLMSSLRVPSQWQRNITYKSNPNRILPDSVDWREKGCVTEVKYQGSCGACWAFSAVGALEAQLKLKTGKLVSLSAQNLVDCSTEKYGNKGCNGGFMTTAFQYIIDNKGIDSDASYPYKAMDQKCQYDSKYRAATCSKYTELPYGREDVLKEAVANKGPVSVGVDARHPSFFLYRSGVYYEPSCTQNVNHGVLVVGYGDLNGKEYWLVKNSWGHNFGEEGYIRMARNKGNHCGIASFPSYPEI
Outline: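 Recombinant human cathepsin S at 500 pM in 50 mM MES pH 6.5, 2.5 mM β-mercaptoethanol, 2.5 mM EDTA, 100 mM NaCl, 0.001% BSA, 10% DMSO. 30 min enzyme–inhibitor preincubation at 21–24 °C, 8 inhibitor concentrations. Started with 60 μM Z-Val-Val-Arg-AMC; initial rates by AMC fluorescence (ex 355/em 460). Ki(app) by Morrison tight-binding fit.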

Osteoclast = assay: In vitro bone resorption in isolated rabbit osteoclasts; assay type: functional, cell-based; conditions: Oryctolagus cuniculus
Outline: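 Bovine bone degraded by isolated rabbit osteoclasts; collagen degradation read by ELISA. 8-point dose–response curves; IC50 derived.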

[1] = Plasma clearance in rat administered with 0.5 mg/kg, iv; assay type: ADME, organism-based; parameters: dose 0.5 mg/kg, route intravenous
Outline: (§1)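 Rats, three per study, cassette iv dosing of up to four compounds. Formulation DMSO (<20%), PEG 400 (<20%) and water at 0.5 mg/mL per compound, given at 1 mL/kg for 0.5 mg/kg per compound.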

[2] = Volume of distribution in rat administered with 0.5 mg/kg, iv; assay type: ADME, organism-based; parameters: dose 0.5 mg/kg, route intravenous; conditions: in vivo, read-out: Vss; outline: as §1
Rattus norvegicus [3] = assay: Mean residence time in rat administered with 0.5 mg/kg, iv; assay type: functional, organism-based; parameters: dose 0.5 mg/kg; outline: as §1
Rattus norvegicus [4] = assay: Terminal half-life in rat administered with 0.5 mg/kg, iv; assay type: functional, organism-based; parameters: dose 0.5 mg/kg; outline: as §1
[5] = Maximum concentration in rat administered with 0.5 mg/kg, iv; assay type: ADME, organism-based; parameters: dose 0.5 mg/kg, route intravenous; conditions: in vivo
[6] = target: Cathepsin K (Homo sapiens) (UniProt P43235); assay: Inhibitory constant against human cathepsin K using Z-Phe-Arg-AMC substrate
Rhesus monkey = assay: Reduction of collagen breakdown products in ovariectomized rhesus monkey dosed at 15, 3 and 0.6 mg/kg, po; assay type: functional, Macaca mulatta; parameters: scale not given: the % may be the effect or the level left
Outline: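 OVX rhesus monkeys (mean age 15 y, 3 y post-surgery): vehicle 1% carboxymethylcellulose po qd 2 days, then compound po qd 8–11 days at 15, 3 or 0.6 mg/kg, then 3 days vehicle. Controls on vehicle for 13 days. 24-h urine collected pre-dose, during dosing and 10–17 days after; urinary NTx normalized to creatinine (nM/mM).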

Cathepsin K = target: T1, Cathepsin K (Oryctolagus cuniculus, UniProt P43236); assay: Inhibitory constant against rabbit cathepsin K using Z-Phe-Arg-AMC substrate; conditions: read-out: Ki app
T1 sequence (P43236 whole entry): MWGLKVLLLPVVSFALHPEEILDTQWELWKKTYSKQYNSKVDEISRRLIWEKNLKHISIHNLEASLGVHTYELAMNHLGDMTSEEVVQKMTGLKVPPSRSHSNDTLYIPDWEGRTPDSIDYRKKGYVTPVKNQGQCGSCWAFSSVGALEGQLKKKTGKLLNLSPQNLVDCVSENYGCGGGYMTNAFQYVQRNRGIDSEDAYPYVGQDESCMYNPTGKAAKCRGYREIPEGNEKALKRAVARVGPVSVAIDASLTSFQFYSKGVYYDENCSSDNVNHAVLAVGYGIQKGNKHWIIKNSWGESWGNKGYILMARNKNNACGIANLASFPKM

Rattus norvegicus [7] = assay: Oral bioavailability in rat; assay type: functional, organism-based
Outline: (§2)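 Single-compound rat PK: 0.5 mg/kg iv and 10 mg/kg oral. Bioavailability from oral versus iv exposure.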

Rattus norvegicus [8] = species: Rattus norvegicus; assay: Terminal half-life in rat; assay type: functional, organism-based
[9] = Maximum concentration in rat administered with 20 mg/kg, po; assay type: ADME, organism-based; parameters: dose 20 mg/kg, route oral; conditions: in vivo
[10] = Maximum concentration in rat administered with 10 mg/kg, po; assay type: ADME, organism-based; parameters: dose 10 mg/kg, route oral; conditions: in vivo; outline: as §2
Rattus norvegicus [11] = assay: Terminal half-life in rat administered with 10 mg/kg, po; assay type: functional, organism-based; parameters: dose 10 mg/kg; outline: as §2
Rattus norvegicus [12] = assay: Time of peak concentration post-dose in rat administered with 10 mg/kg, po; assay type: functional, organism-based; parameters: dose 10 mg/kg; outline: as §2

Structure (SMILES)	Ki (Cathepsin B; read-out: Ki app)	Ki (Procathepsin L; read-out: Ki app)	Ki (Cathepsin S; read-out: Ki app)	IC50 (Osteoclast)	clearance [1]	Vd [2]	MRT (Rattus norvegicus [3])	T1/2 (Rattus norvegicus [4])	Cmax [5]	Ki ([6]; read-out: Ki app)	bioavailability (Rattus norvegicus [7])	T1/2 (Rattus norvegicus [8])	further results
N#CCNC(=O)C1(NC(=O)c2ccc(-c3ccc(S(=O)(=O)N4CCN(CC(F)(F)F)CC4)cc3)cc2)CCCCC1	56000 nM	540 nM	5500 nM	320 nM	40 mL/min/kg	1.55 L/kg	0.65 h	0.767 h	1200 nM	6.1 nM			
CN1CCN(c2nc(-c3ccc(C(=O)NC4(C(=O)NCC#N)CCCCC4)cc3)cs2)CC1	1000 nM	6000 nM	47000 nM	5 nM						0.2 nM	68%	3.4 h	Activity (Rhesus monkey): 76%; Ki (Cathepsin K): 0.5 nM; Cmax [9]: 1400 nM
CC(C)(C)N1CCN(c2nc(-c3ccc(C(=O)NC4(C(=O)NCC#N)CCCCC4)cc3)cs2)CC1	910 nM	8800 nM	19000 nM	1 nM						0.29 nM	44%	1.67 h	Cmax [10]: 800 nM
N#CCNC(=O)C1(NC(=O)c2ccc(-c3ccc(OC4CCN(CCO)CC4)cc3)cc2)CCCCC1	640 nM	9100 nM	16000 nM	59 nM	231 mL/min/kg	25.3 L/kg	1.83 h	2.05 h	220 nM	< 0.25 nM			
N#CCNC(=O)C1(NC(=O)c2ccc(-c3ccc(N4CCNCC4)cc3)cc2)CCCCC1	420 nM	7900 nM	4900 nM	77 nM	71 mL/min/kg	7.23 L/kg	1.73 h	1.4 h	500 nM	< 0.25 nM	21%		T1/2 (Rattus norvegicus [11]): 1.88 h; Tmax (Rattus norvegicus [12]): 2 h
CC(C)(C)NC1CCN(c2ccc(-c3ccc(C(=O)NC4(C(=O)NCC#N)CCCCC4)cc3)cc2)CC1				40 nM	84 mL/min/kg	10.7 L/kg	2.17 h	1.93 h	360 nM				Ki (Cathepsin B; read-out: Ki): 76000 nM; Ki (Procathepsin L; read-out: Ki): 1600 nM; Ki (Cathepsin S; read-out: Ki): 3900 nM; Ki ([6]; read-out: Ki): < 0.25 nM
CN1CCCC(Oc2ccc(-c3ccc(C(=O)NC4(C(=O)NCC#N)CCCCC4)cc3)cc2)C1 (configuration not stated)	870 nM	2300 nM	13000 nM	10 nM	104 mL/min/kg	8.46 L/kg	1.35 h	1.5 h	250 nM	0.67 nM			
COCCN1CCC(Oc2ccc(-c3ccc(C(=O)NC4(C(=O)NCC#N)CCCCC4)cc3)cc2)CC1	540 nM	1200 nM	6200 nM	21 nM	43 mL/min/kg	3.27 L/kg	1.95 h	2.02 h	370 nM	< 0.25 nM			
N#CCNC(=O)C1(NC(=O)c2ccc(-c3ccc(S(=O)(=O)N4CCNCC4)cc3)cc2)CCCCC1	380 nM	430 nM	9100 nM	20 nM	82 mL/min/kg	3.29 L/kg	0.667 h	1.3 h	1000 nM	< 0.25 nM			
N#CCNC(=O)C1(NC(=O)c2ccc(-c3csc(N4CCC(N5CCOCC5)CC4)n3)cc2)CCCCC1	670 nM	16000 nM	6400 nM	3 nM						< 0.25 nM	48%	5.33 h	Cmax [10]: 1700 nM
CN1CCC(Oc2ccc(-c3ccc(C(=O)NC4(C(=O)NCC#N)CCCCC4)cc3)cc2)CC1	530 nM	5600 nM	12000 nM	20 nM	97 mL/min/kg	11.1 L/kg	1.9 h	1.9 h	320 nM	< 0.25 nM			
N#CCNC(=O)C1(NC(=O)c2ccc(-c3ccc(C4(F)CCNCC4)cc3)cc2)CCCCC1	280 nM	900 nM	7900 nM	35 nM	37 mL/min/kg	1.76 L/kg	0.8 h	0.783 h	660 nM	< 0.25 nM			
N#CCNC(=O)C1(NC(=O)c2ccc(-c3csc(N4CCC(N5CCCCC5)CC4)n3)cc2)CCCCC1	690 nM	8800 nM	42000 nM	3 nM						0.45 nM	35%	3.35 h	Cmax [10]: 360 nM
